The source of these data is ChEMBL document CHEMBL4673404, “Covalent Inhibition of Wild-Type HIV-1 Reverse Transcriptase Using a Fluorosulfate Warhead” (ACS Med Chem Lett, 2021).

A value given as a limit tells only on which side of the number the result lay.

The IC50 is the midpoint of a concentration-inhibition curve. For orientation: CC50 means the concentration giving 50% cytotoxicity.

Series [1] addresses T1, Human immunodeficiency virus type 1 reverse transcriptase (Human immunodeficiency virus 1, UniProt Q72547). Put plainly: Inhibition of recombinant wild type HIV-1 reverse transcriptase using poly(rA)350/oligo(dT)16 as template/primer preincubated for 1 hr followed by substrate addition measured after 30 mins by pico-green reagent based fluorescence analysis. An outline of the steps:
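Recombinant wild-type HIV-1 RT preincubated 1 h with inhibitor or DMSO. Substrate of r(A)350 template and d(T)16 primer then added, 30 min at room temperature. Quenched with EDTA, product detected with PicoGreen by fluorescence (ex 485/em 520 nm). Triplicate runs, normalized to DMSO controls to give IC50.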

Series [2] is described as follows: Cytotoxicity against human MT2 cells assessed as cell growth inhibition after 5 days by MTT assay. The note with it: time 5 day. In kind it is cell-based. An outline of the steps:
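Human MT-2 T-cells were used in the same assay as the HIV-1 IIIB infection-protection test. CC50 was taken as the concentration inhibiting MT-2 cell growth by 50%, with measurements in triplicate.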
Background: Tetrazolium assays rely on reduction of a dye to a coloured formazan, in cell work by metabolically active cells.

In series [3] the target is T1, Human immunodeficiency virus type 1 reverse transcriptase. Put plainly: Covalent inhibition of recombinant wild type HIV-1 reverse transcriptase using poly(rA)350/oligo(dT)16 as template/primer preincubated followed by substrate addition measured after 30 mins by pico-green reagent based fluorescence analysis.
For series [4] the target is unchanged. Description: Covalent inhibition of recombinant wild type HIV-1 reverse transcriptase using poly(rA)350/oligo(dT)16 as template/primer preincubated followed by substrate addition measured after 48 hrs by pico-green reagent based fluorescence analysis. A digest of the protocol:
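Recombinant WT HIV-1 RT preincubated with inhibitor or DMSO control (1 h for line 3, 48 h for line 4). Substrate solution with r(A)350 template and d(T)16 primer then added, reacted 30 min at room temperature, and quenched with EDTA. Product quantified with PicoGreen by fluorescence (ex 485, em 520 nm). Triplicate runs, normalized to DMSO controls to give IC50.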

Series [5] in a line: Covalent inhibition of HIV-1 reverse transcriptase Tyr181Cys mutant. Details: species or system Human immunodeficiency virus 1.

As to `N#C/C=C/c1cc(Cl)cc(Oc2ccc(Cl)cc2OCCn2ccc(=O)[nH]c2=O)c1`, the IC50 in series [1] is 3 nM. Moreover, in series [2], the CC50 at 120 h stood at 10000 nM.

`N#Cc1cc(Cl)cc(Oc2cc(OS(=O)(=O)F)ccc2OCCn2ccc(=O)[nH]c2=O)c1`: the cytotoxic concentration (CC50) at 120 h in series [2] was 100000 nM.

For the compound `Cn1c(=O)ccn(CCOc2cc(OS(=O)(=O)F)ccc2Oc2cc(Cl)cc(C#N)c2)c1=O`, the 50% inhibitory concentration (IC50) in series [3] was 246 nM. Moreover, the half-maximal cytotoxic concentration (CC50) at 120 h in series [2] is 40000 nM.

Take `N#Cc1cc(Cl)cc(Oc2ccc(S(=O)(=O)F)cc2OCCn2ccc(=O)[nH]c2=O)c1`: in series [3], the 50% inhibitory concentration (IC50) worked out at 5000 nM. Also, the half-maximal cytotoxic concentration (CC50) at 120 h in series [2] is 90000 nM.

As to `N#Cc1cc(Cl)cc(Oc2ccc(OS(=O)(=O)F)cc2OCCn2ccc(=O)[nH]c2=O)c1`, the values for the IC50 in series [4], in series [5] and in series [3] were 163 nM, 45 nM and 103 nM, respectively. The CC50 at 120 h in series [2] was determined as 66000 nM.

In the case of `N#Cc1ccc2c(Oc3ccc(OS(=O)(=O)F)cc3OCCn3ccc(=O)[nH]c3=O)cc(Cl)cc2c1`, in series [3], the IC50 came to 14.7 nM. The cytotoxic concentration (CC50) at 120 h in series [2] stood at 15000 nM.

As to `N#Cc1cc(Cl)cc(Oc2cc(OS(=O)(=O)F)ccc2Cl)c1`, the IC50 in series [3] was 833 nM. For the same compound, the half-maximal cytotoxic concentration (CC50) at 120 h in series [2] came out at 78000 nM.

`N#Cc1cc2c(Oc3ccc(OS(=O)(=O)F)cc3OCCn3ccc(=O)[nH]c3=O)cc(Cl)cn2c1`: the results for the IC50 in series [5] and in series [3] were 41 nM and 42.4 nM, respectively. Also, the CC50 at 120 h in series [2] came out at 26000 nM.

On to `N#C/C=C/c1cc(Cl)cc(Oc2ccc(OS(=O)(=O)F)cc2OCCn2ccc(=O)[nH]c2=O)c1`, for which, in series [3], the IC50 was found to be 119 nM. In series [2], the cytotoxic concentration (CC50) at 120 h was determined as 45000 nM.

For the compound `N#C/C=C/c1cc(F)cc(Oc2ccc(OS(=O)(=O)F)cc2OCCn2ccc(=O)[nH]c2=O)c1`, in series [3], the concentration for half-maximal inhibition (IC50) is 150 nM. For the same compound, in series [2], the CC50 at 120 h was 42000 nM.

Regarding `Cn1c(=O)ccn(CCOc2cc(OS(=O)(=O)F)ccc2Oc2cccn3cc(C#N)cc23)c1=O`, the IC50 in series [4] stood at 1110 nM; in series [5], 202 nM; in series [3], 164 nM. Moreover, the 50% cytotoxic concentration (CC50) at 120 h in series [2] was found to be 75000 nM.

`N#Cc1cc(Cl)cc(Oc2ccc(OS(=O)(=O)F)cc2Cl)c1`: in series [3], the IC50 was found to be 4900 nM. The CC50 at 120 h in series [2] was found to be 50000 nM.

In the case of `N#Cc1ccc2c(Oc3ccc(OS(=O)(=O)F)cc3OCCn3ccc(=O)[nH]c3=O)cccc2c1`, in series [3], the IC50 stood at 82.3 nM. In addition, the CC50 at 120 h in series [2] was found to be 62000 nM.

For `N#Cc1cc2c(Oc3ccc(OS(=O)(=O)F)cc3OCCn3ccc(=O)[nH]c3=O)cc(F)cn2c1`, the figures for the IC50 in series [4], in series [5] and in series [3] were 429 nM, 63 nM and 64 nM, respectively. Moreover, the CC50 at 120 h in series [2] came to 55000 nM.

Regarding `Cn1c(=O)ccn(CCOc2cc(S(=O)(=O)F)ccc2Oc2cc(Cl)cc(C#N)c2)c1=O`, in series [3], the IC50 is 375 nM. Moreover, the CC50 at 120 h in series [2] was 60000 nM.

For the compound `Cc1ccnc2c1NC(=O)c1cccnc1N2C1CC1` [NEVIRAPINE], the 50% cytotoxic concentration (CC50) at 120 h in series [2] is > 100000 nM.

For the compound `Cc1cc(/C=C/C#N)cc(C)c1Nc1ccnc(Nc2ccc(C#N)cc2)n1` [RILPIVIRINE], the IC50 in series [3] was 38 nM. In series [2], the CC50 at 120 h is 8000 nM.
